Results as given in PMC10685179 (RSC Advances, 2023).
Values after ≈ are worked out from the molar mass of the structure shown. Where two headings read alike, the source gives them in different places. Blank lines part the entries; values can stand above or below the compound they belong to.

How the values were obtained:
[1] = system: BNL: mouse normal liver cells; assay: SRB cytotoxicity assay on normal cells; format: cell-based
Method in brief: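 Mouse normal liver BNL cells were grown in DMEM with 10% heat-inactivated FBS, penicillin and streptomycin, at 37 °C in 5% CO2. […] SRB assay: 10% TCA fixation at 4 °C for 1 h, 0.4% SRB for 10 min at room temperature, 1% acetic acid washes, 10 mM Tris solubilisation, absorbance at 540 nm. Mean of three, with SD.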

[2] = system: S. aureus KA112; assay: Agar well-diffusion, inhibition zone; format: cell-based, Staphylococcus aureus; details: for zone of inhibition at 10 µM: Staphylococcus aureus, KA112, read-out: Average diameter of inhibition zone (ZI)
Method in brief: (§1)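 Clinical MDR isolates from complicated UTI patients. Suspensions were made in Tryptic Soya and Sabouraud broths from subcultures on Tryptic Soya and Sabouraud agar plates. Agar well diffusion followed CLSI guidelines, with test compounds applied at 10 μM in DMSO. Fosfomycin and fluconazole were positive controls and DMSO the negative control. Zone diameters were read in mm, in triplicate.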

[3] = system: P. mirabilis KA320; assay: Checkerboard microdilution synergy with fosfomycin; format: cell-based, Proteus mirabilis
[4] = system: C. tropicalis KA205; assay: Broth microdilution MIC and MFC; format: cell-based; details: Candida tropicalis; for MIC: KA205, 24 h; for MFC: KA205, read-out: MFC/MIC
[5] = system: P. mirabilis KA320; assay: Agar well-diffusion, inhibition zone; format: cell-based, Proteus mirabilis; details: for zone of inhibition at 10 µM: Proteus mirabilis, KA320, read-out: Average diameter of inhibition zone (ZI)
Method in brief: as §1

[6] = system: E. faecalis KA247; assay: Agar well-diffusion, inhibition zone; format: cell-based, Enterococcus faecalis; details: for zone of inhibition at 10 µM: Enterococcus faecalis, KA247, read-out: Average diameter of inhibition zone (ZI)
Method in brief: as §1

[7] = system: P. mirabilis KA320; assay: Broth microdilution MIC and MBC; format: cell-based; details: Proteus mirabilis; for MIC: KA320, 24 h; for MBC: KA320, read-out: MBC/MIC
[8] = system: E. coli KA780; assay: Agar well-diffusion, inhibition zone; format: cell-based, Escherichia coli; details: for Average diameter of inhibition zone (ZI): 10 μM (DMSO), mean of three ± SEM; for zone of inhibition at 10 µM: Escherichia coli, KA780, read-out: Average diameter of inhibition zone (ZI)
Method in brief: as §1

[9] = system: E. coli KA780; assay: Broth microdilution MIC and MBC; format: cell-based; details: Escherichia coli; for MIC: KA780, 24 h; for MBC: KA780, read-out: MBC/MIC
[10] = system: C. tropicalis KA205; assay: Checkerboard microdilution synergy with fluconazole; format: cell-based, Candida tropicalis
[11] = system: C. albicans KA205; assay: Agar well-diffusion, inhibition zone; format: cell-based, Candida albicans
Method in brief: as §1

[12] = system: MDR microbial isolates; assay: Time-kill kinetics, whole panel; format: cell-based; details: all pathogenic isolates
Method in brief: (§2)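 Untreated organisms served as controls. Bacteria were sampled at 0, 2, 4, 6, 8, 12, 18 and 24 h, and fungi at 0, 2, 4, 6, 8, 18, 24 and 48 h. Counts were made by plate count and plotted as log10 CFU mL−1 versus time.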

[13] = system: C. tropicalis KA205; assay: Agar well-diffusion, inhibition zone; format: cell-based, Candida tropicalis
Method in brief: as §1

[14] = system: bacterial isolates; assay: Time-kill kinetics, bacterial isolates; format: cell-based; details: at MIC
Method in brief: as §2

[15] = system: fungal isolates; assay: Time-kill kinetics, fungal isolates; format: cell-based; details: at MIC
Method in brief: as §2

[16] = system: E. faecalis KA247; assay: Broth microdilution MIC and MBC; format: cell-based; details: Enterococcus faecalis, KA247, 24 h
[17] = system: S. aureus KA112; assay: Broth microdilution MIC and MBC; format: cell-based; details: Staphylococcus aureus; for MIC: KA112, 24 h; for MBC: KA112, read-out: MBC/MIC
[18] = system: fosfomycin-resistant (FO-R) E. coli KA780; assay: SEM of outer membrane integrity; format: cell-based; details: at MIC, compared with DMSO
[19] = system: C. albicans KA205; assay: Broth microdilution MIC and MFC; format: cell-based; details: Candida albicans; for MIC: KA205, 24 h; for MFC: KA205, read-out: MFC/MIC
[20] = target: E. coli MurA enzyme (Escherichia coli, UniProt P0A749); assay: MurA enzyme inhibition assay; format: biochemical; details: for remaining activity at 100 µM: read-out: RA (residual activity), at 100 μM
[21] = system: S. aureus KA112; assay: Checkerboard microdilution synergy with fosfomycin; format: cell-based, Staphylococcus aureus
[22] = system: E. faecalis KA247; assay: Checkerboard microdilution synergy with fosfomycin; format: cell-based, Enterococcus faecalis
[23] = system: E. coli KA780; assay: Checkerboard microdilution synergy with fosfomycin; format: cell-based, Escherichia coli
[24] = Physical and chemical stability after gamma irradiation; format: physicochemical; details: gamma radiation 3.0 kGy to 20.0 kGy
Method in brief: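 Compound powders in sterile tubes were irradiated by a 60Co source at 3.0, 5.0, 7.0, 10.0, 15.0 and 20.0 kGy, at a dose rate of 0.9 kGy h−1. Non-irradiated and irradiated samples were checked for physical and chemical changes by UV-VIS spectrophotometry at 560 nm.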

[25] = system: MDR bacterial and fungal isolates; assay: Broth microdilution MIC/MBC/MFC, whole panel; format: cell-based; details: bactericidal/fungicidal if MBC or MFC not greater than four times the MIC
[26] = 10 μM (DMSO), mean of three ± SEM

E. coli MurA enzyme, sequence (P0A749 whole entry): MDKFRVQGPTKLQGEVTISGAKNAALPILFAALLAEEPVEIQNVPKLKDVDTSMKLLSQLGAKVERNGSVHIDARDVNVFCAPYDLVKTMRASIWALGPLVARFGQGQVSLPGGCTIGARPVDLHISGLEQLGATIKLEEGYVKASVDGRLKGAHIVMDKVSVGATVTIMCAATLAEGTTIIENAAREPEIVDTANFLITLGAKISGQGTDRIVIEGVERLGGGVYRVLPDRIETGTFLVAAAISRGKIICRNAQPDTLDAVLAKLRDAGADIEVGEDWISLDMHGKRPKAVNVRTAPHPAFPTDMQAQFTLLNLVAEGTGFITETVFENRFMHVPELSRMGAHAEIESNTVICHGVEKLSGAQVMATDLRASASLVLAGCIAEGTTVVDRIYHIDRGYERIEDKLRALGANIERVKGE

Structure (SMILES): O=[N+]([O-])c1ccc(-c2nn(-c3ccccc3)c3sc(NC(c4ccccc4O)P(=O)(Oc4ccccc4)Oc4ccccc4)nc23)cc1 (stereo not shown) [Compound 5a, Diphenyl((2-hydroxyphenyl)((3-(4-nitrophenyl)-1-phenyl-1H-pyrazolo[4,3-d]thiazol-5-yl)amino)methyl)phosphonate]
IC50 [1]: > 100 µM
Average diameter of inhibition zone (ZI) [2, 26]: 24 ± 0.51 mm
combination effect [3]: S (FICI ≤ 0.5 (synergism))
Fractional inhibitory concentration index (ΣFICI) ([3]; combination with fosfomycin): 0.5
MIC [4]: 0.125 µg/mL (≈ 0.185 µM)
MFC [4]: 1 µg/mL (≈ 1.48 µM)
Average diameter of inhibition zone (ZI) [5, 26]: 23 ± 0.44 mm
Average diameter of inhibition zone (ZI) [6, 26]: 24 ± 0.20 mm
MIC [7]: 0.125 µg/mL (≈ 0.185 µM)
MBC [7]: 0.5 µg/mL (≈ 0.74 µM)
Average diameter of inhibition zone (ZI) [8]: 25 ± 0.28 mm
MIC [9]: 0.06 µg/mL (≈ 0.0888 µM)
MBC [9]: 0.5 µg/mL (≈ 0.74 µM)
combination effect [10]: S (FICI ≤ 0.5 (synergism))
Fractional inhibitory concentration index (ΣFICI) ([10]; combination with fluconazole): 0.5
Average diameter of inhibition zone (ZI) [11, 26]: 22 ± 0.76 mm
microbial reduction relative to the initial inoculum [12]: ≥ 3 log10
Average diameter of inhibition zone (ZI) [13, 26]: 22 ± 0.43 mm
time of maximum killing rate [14]: 6 h
time of maximum killing rate / maximum reduction in cell counts [15]: 16 h
MIC [16]: 0.125 µg/mL (≈ 0.185 µM)
MIC [17]: 0.06 µg/mL (≈ 0.0888 µM)
MBC [17]: 0.5 µg/mL (≈ 0.74 µM)
effect on outer membrane (SEM image) [18]: perturbation in the membrane and distinct ruptures of the OM integrity
MIC [19]: 0.125 µg/mL (≈ 0.185 µM)
MFC [19]: 0.5 µg/mL (≈ 0.74 µM)
IC50 ([20]; IC50, preincubation 0 min): 41 µM
IC50 ([20]; IC50, preincubation 10 min): 3.8 µM
remaining activity at 100 µM ([20]; preincubation 10 min): 0%
combination effect [21]: S (FICI ≤ 0.5 (synergism))
Fractional inhibitory concentration index (ΣFICI) ([21]; combination with fosfomycin): 0.25
combination effect [22]: S (FICI ≤ 0.5 (synergism))
Fractional inhibitory concentration index (ΣFICI) ([22]; combination with fosfomycin): 0.5
combination effect [23]: S (FICI ≤ 0.5 (synergism))
Fractional inhibitory concentration index (ΣFICI) ([23]; combination with fosfomycin): 0.25
physical changes (odor, color, clarity, solubility, and form) after irradiation [24]: no changes occurred
stability of the chemical structure after irradiation ([24]; UV-VIS spectrophotometer): confirmed the stability of the chemical structure

Structure (SMILES): O=[N+]([O-])c1ccc(-c2nn(-c3ccccc3)c3sc(NC(c4cccs4)P(=O)(Oc4ccccc4)Oc4ccccc4)nc23)cc1 (stereo not shown) [Compound 6a, Diphenyl(((3-(4-nitrophenyl)-1-phenyl-1H-pyrazolo[4,3-d]thiazol-5-yl)amino)(thiophen-2-yl)methyl)phosphonate]
zone of inhibition at 10 µM [2]: 19 mm
MIC [4]: 0.5 µg/mL (≈ 0.751 µM)
MFC [4]: 1 µg/mL (≈ 1.5 µM)
zone of inhibition at 10 µM [5]: 18 ± 0.5 mm
zone of inhibition at 10 µM [6]: 18 ± 0.74 mm
MIC [7]: 2 µg/mL (≈ 3 µM)
MBC [7]: 1 µg/mL (≈ 1.5 µM)
zone of inhibition at 10 µM [8]: 19 ± 0.66 mm
MIC [9]: 1 µg/mL (≈ 1.5 µM)
MBC [9]: 0.5 µg/mL (≈ 0.751 µM)
zone of inhibition at 10 µM ([11]; Candida albicans, KA205, read-out: Average diameter of inhibition zone (ZI)): 20 ± 0.89 mm
zone of inhibition at 10 µM ([13]; Candida tropicalis, KA205, read-out: Average diameter of inhibition zone (ZI)): 20 ± 0.2 mm
MIC [16]: 2 µg/mL (≈ 3 µM)
MIC [17]: 1 µg/mL (≈ 1.5 µM)
MBC [17]: 1 µg/mL (≈ 1.5 µM)
MIC [19]: 0.5 µg/mL (≈ 0.751 µM)
MFC [19]: 0.5 µg/mL (≈ 0.751 µM)

Structure (SMILES): COc1cccc2c1C(=O)c1c(O)c3c(c(O)c1C2=O)C[C@@](O)(C(=O)CO)C[C@@H]3O[C@H]1C[C@H](N)[C@H](O)[C@H](C)O1 [DOX, Doxorubicin, reference compound]
IC50 [1]: 14.7 µM

MIC [7]: 16 µg/mL (≈ 116 µM)
MIC [9]: 256 µg/mL (≈ 1850 µM)
MIC [16]: 8 µg/mL (≈ 57.9 µM)
MIC [17]: 8 µg/mL (≈ 57.9 µM)
IC50 ([20]; IC50, preincubation 0 min): 52 ± 0.33 µM
IC50 ([20]; IC50, preincubation 10 min): 12.7 µM
RA (residual activity) ([20]; at 100 μM, preincubation 0 min): 52 ± 0.55%
remaining activity at 100 µM ([20]; preincubation 0 min): < 60%
remaining activity at 100 µM ([20]; preincubation 10 min): 10 ± 0.92%
Structure (SMILES): C[C@@H]1O[C@@H]1P(=O)(O)O [FO, fosfomycin, reference compound]
zone of inhibition at 10 µM [2]: 18 ± 0.32 mm
zone of inhibition at 10 µM [5]: 19 ± 0.13 mm
zone of inhibition at 10 µM [6]: 17 ± 0.34 mm
MBC [7]: 1 µg/mL (≈ 7.24 µM)
Average diameter of inhibition zone (ZI) [8]: 11 ± 0.23 mm
zone of inhibition at 10 µM [8]: 11 mm
MBC [9]: 1 µg/mL (≈ 7.24 µM)
MBC [17]: 0.4 µg/mL (≈ 2.9 µM)
bactericidal/fungicidal effect [25]: bactericidal and fungicidal activities
